Experimental data of several laboratories.
Compare with care: the assays were run in different laboratories.
Observed: cell growth or viability

N.N.[Cl][Pt][Cl]  GI50 (LoVo; ATP luminescence): 1.7 µg/mL
O=c1ccc2cc3ccoc3cc2o1  IC50 (RD; WST-1; 48 h): 28.3 µM
O=c1c2ccccc2nc(S)n1-c1ccccc1  viability (LoVo; LDH; 200 µg/mL; 24 h): 63%
O=C(O)C(Cl)Cl  IC50 (LoVo; MTT; 72 h): > 50 µM
COc1c2c(cc3c1OCO3)[C@]13C=C[C@H](OC)C[C@@H]1[N@](C2)C[C@H]3OC(=O)c1ccco1  IC50 (A2780; WST-1): > 10 µM
O=C(O)CCCc1ccc(N(CCCl)CCCl)cc1  IC50 (A2780; CCK-8; 48 h): > 50 µM
COc1c2c(cc3c1OCO3)[C@]13C=C[C@H](OC)C[C@@H]1[N@](C2)C[C@H]3OC(=O)c1ccoc1  IC50 (A2780; WST-1): > 10 µM
c1ccc2c(c1)[I+]c1ccccc1-2  IC50 (Caco-2; trypan blue; 48 h): ~0.01 µM
Cc1cccc(-n2ncc(Cl)c(Cl)c2=O)c1  IC50 (NCI-H2122; resazurin; 96 h): 1.15 µM
O=c1ccc2ccc3occc3c2o1  IC50 (RD; WST-1; 48 h): 12.9 µM
CCCCCCCCCCCCCCCC[N+](C)(C)C  IC50 (LLC-PK1; MTT): 6 µM
